Source: PubChem BioAssay (several laboratories)
Sampled rows, rich in hits. Any-hit rate of the full collection: about 3.8%.
HCV NS3 hel inh: inhibitors of Hepatitis C virus NS3 helicase. NS3 helicase DNA unwinding, Cy5 molecular beacon fluorescence. inhibition, % at 10.9 µM. hit rate 0.56% among 290,000. AID 1800;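 active = inhibition above the mean of all tested compounds plus 3 SD, set per campaign, cut at about 35% in these data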
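Compound dosing – single dose, 10.9 µM nominal final, DMSO 0.8% final · System – NS3 helicase fragment of HCV · Buffer or medium – MOPS pH 6.5, MgCl2, DTT, Tween20, BSA · Signal – Cy5 beacon fluorescence read at start and 1 h · Also added – annealed dual-labelled DNA beacon duplex, ATP-started · Schedule – 1 h at 25 °C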
Lipid droplet: modulators of hepatic lipid droplet formation; AML12 mouse hepatocytes, oleate lipid droplets, BODIPY imaging; inhibition, % at 6.5 µM; hit rate 0.4% among 240,000; AID 1656;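 active = lipid droplet intensity inhibited by at least 50%, with more than 500 cells counted; inconclusive = wells with under 300 cells, treated as cytotoxic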
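material = mouse AML12 hepatocyte cell line, fixed after treatment | also added = 100 µM oleic acid challenge | doses = compound at 6.5 µM only | schedule = overnight exposure | technique = Image-based BODIPY and DAPI two-channel analysis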
HSF1 inh: HSF1 inhibition; NIH3T3-HGL HSE-luciferase, MG132-induced, luminescence 8 h; active compounds read low; activity change, negative = inhibition, % at 7.5 µM (by protocol); hit rate 0.77% among 300,000; AID 2098;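 active = more than half of replicate wells show activity change below -50%, luminescence cut by over half; inconclusive = some wells, but at most half, below -50%; inactive = no replicate well below -50%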;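 also: luciferase reports HSF-1 transcriptional activity via heat shock element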
HSF1 activator: increases HSF-1 driven luciferase reporter signal | hit rate 1.7% among 300,000 | activation, % at 9 µM | NIH3T3-HGL HSF-1 luciferase reporter, MG132, 8 h; 100% = twice DMSO control signal;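 active = mean replicate activation of at least 50% with a set share of replicates each reaching 50%; inconclusive = only one of those two conditions met; inactive = mean below 50% and too few replicates reaching it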
HSP90 inh: blocks HSP90-mediated luciferase refolding in reticulocyte lysate | Rabbit reticulocyte lysate, luciferase refolding luminescence, 3 h | inhibition, % at 5.6 µM | hit rate 0.91% among 290,000 | AID 1789;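 active = inhibition above the screen-wide mean plus 3 SD, computed separately per campaign, cut at about 16% in these data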;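 also: inhibitors lower the luminescence because luciferase stays unfolded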
Hits are given with their value; – = inactive; ? = inconclusive; · = no result shown.

SMILES	HCV NS3 hel inh	Lipid droplet	HSF1 inh	HSF1 activator	HSP90 inh
O=C(Cn1c(=O)oc2cccnc21)Nc1ccccc1Oc1ccc(Cl)cc1Cl	–	–	–	–	–
COc1ccc(CCNC(=O)CSc2nc3c(c(=O)n(C)c(=O)n3C)n2C)cc1OC	–	–	–	–	–
O=C1CC2(CCN(C(=O)c3cccc(Br)c3)CC2)Oc2ccccc21	·	·	–	–	·
CC(/C=N/NC(=O)c1cc(-c2ccccc2)nc2ccccc12)=C\c1ccco1	–	–	–	55	–
CC1(C(=O)NCCCNc2ncc(C(F)(F)F)cc2Cl)C=CC2(CCCCC2)N1C(=O)c1ccccc1 (stereo not drawn)	·	·	-69.0	–	·
CCOc1ccc(NC(=O)Cn2nnc(C(=O)NCc3ccco3)c2N)cc1	–	·	–	56	–
Cn1c(SCC(=O)NC2(C#N)CCCCC2)nnc1-c1cccnc1	–	–	–	–	–
CC(/C=N/NC(=O)Cn1cnc2ccccc21)=C\c1ccccc1	–	–	-66	–	–
COc1ccccc1/C=C1/SC(=S)N(C(C)C(=O)NC2C=CS(=O)(=O)C2)C1=O (stereo not drawn)	–	–	–	64	–
CCN(CCNC(=O)C1CCC(=O)N1Cc1ccc(C)cc1)c1ccccc1 (stereo not drawn)	–	–	–	–	–
O=C(CCc1ccccc1)Nc1cccc([N+](=O)[O-])c1	–	–	-76	–	–
CCOc1ccc(S(=O)(=O)NC(Cc2cnc[nH]2)C(=O)O)cc1 (stereo not drawn)	–	–	–	–	–
O=C(c1ccc(F)cc1)C1CCN(C(=O)c2ccccc2F)CC1	–	–	–	–	–
CC(C)[C@H](NC(=O)C1CCN(C(=O)[C@@H]2CCCN2)CC1)C(=O)NCc1ccc(F)cc1	–	·	–	–	–
CCCS(=O)(=O)N1CCCC(C(=O)NCCCN(CC)c2cccc(C)c2)C1 (stereo not drawn)	–	·	–	56	–
Cn1nnc2c[n+](CC(=O)c3ccc4ccccc4c3)cc(Br)c21	–	–	–	92.7	–
CCCCC1CCC(C(=O)N(CCOC)c2c(N)n(CCCC)c(=O)[nH]c2=O)CC1 (stereo not drawn)	·	·	–	–	·
Clc1ccc(-c2nsc(N3CCOCC3)n2)c(Cl)c1	–	–	–	62	–
COc1ccc(OC)c(/C=N/NC(=O)C(=O)N2CCCCCC2)c1	–	–	–	–	–
Cc1ccc(OCc2nc(-c3ccccn3)no2)cc1	–	–	–	63.0	–
COc1ccc(CCNC(=O)CCC(=O)N2CCOc3ccc(C)cc32)cc1OC	–	–	–	–	–
COc1cc(NS(=O)(=O)c2csc(C(N)=O)c2)cc(OC)c1	–	–	–	–	–
O=C(CSc1cccs1)Nc1cccc2ccccc12	–	–	–	63	–
Cc1nc(NC(=O)CN2CCN(c3ccccc3F)CC2)sc1C(=O)N(C)C	–	–	–	–	16
CC1=C(CO)C(=O)OC([C@@H](C)C2CC[C@H]3C4C[C@H]5O[C@]56[C@@H](O)C=CC(=O)[C@]6(C)C4CC[C@]23C)C1 (stereo partly drawn)	·	–	–	64.1	·
SMILES	HCV NS3 hel inh	Lipid droplet	HSF1 inh	HSF1 activator	HSP90 inh
O=C(Nc1ccc(Cl)cc1Cl)c1cccc(N2C(=O)C=CC2=O)c1	·	·	–	–	·
Cc1ccc(C)c(S(=O)(=O)N2CCN(C(=O)Cn3cnc4c3c(=O)n(C)c(=O)n4C)CC2)c1	–	–	–	–	–
CCC1CCCCN1CCCNC(=O)Cn1c2ccccc2c2nc(=O)cc(C)n21 (stereo not drawn)	–	–	–	64	–
Nc1cccc2c1C(=O)N(CCOc1ccc(F)cc1)C2=O	–	–	–	62	–
S=c1nccc(-c2ccc3c(c2)CCO3)[nH]1	–	–	–	–	–
Cc1ccc2nc(SCc3ccc([N+](=O)[O-])cc3)[nH]c2c1	–	·	–	82	–
COC(=O)c1sccc1NC(=O)Nc1ccc(OC)c(OC)c1	–	–	–	–	–
CN1c2ccccc2C(O)=C(C(=S)Nc2ccc(Cl)cc2)S1(=O)=O	–	–	–	60	–
O=C(CC1SC(N2CCCC2)=NC1=O)Nc1ccc(C(=O)N2CCN(c3cccc(Cl)c3)CC2)cc1 (stereo not drawn)	·	·	–	–	·
FC(F)(F)c1cc(-c2cccs2)nc2cc(-c3ccccc3)nn12	–	–	–	–	–
Cc1ccc(NC(=O)COc2nsnc2N2CCOCC2)cc1Cl	–	·	–	–	–
COc1cccc2cc(C(=O)NCc3ccco3)c(=Nc3ccc(C(=O)O)cc3)oc12	–	–	-63	–	–
Cc1cc(C)n(CC(=O)O)c(=O)c1[N+](=O)[O-]	–	–	·	·	–
O=C(N/N=C/C=C/c1ccco1)c1ccccc1Cl	–	–	–	69	–
COC(=O)/C(=C\Nc1ccc(Cl)cc1Cl)NC(=O)c1ccc(OC)cc1	–	–	–	–	–
c1cncc(-c2nnc(SCc3nc4ccccc4[nH]3)o2)c1	–	–	-68	–	–
Cc1nc(NCCc2ccc(F)cc2)c(C#N)c(C)c1[N+](=O)[O-]	–	–	–	51	–
C[C@@H]1CN(Cc2cn(C)nc2-c2cccc(Cl)c2)C[C@H](C)O1	–	–	–	–	–
Cc1cc2cc(CN(Cc3ccco3)C(=S)NCC3CCCO3)c(=O)[nH]c2cc1C (stereo not drawn)	–	–	–	70	–
O=C(Nc1ccc(Cl)c(Cl)c1)Nc1ccccc1C(=O)O	–	–	–	68	18
CCCCNC(=O)C1CCCN1C(=O)Nc1cccc(OC)c1 (stereo not drawn)	–	·	-52	–	–
CCOc1ccccc1-c1noc(CCCC(=O)NC2CCCCC2)n1	–	–	–	63.5	–
COC(C(=O)N/N=C(\C)CC(=O)Nc1ccc(N(C)C)cc1)c1ccccc1 (stereo not drawn)	–	–	–	–	–
Cc1cccc(/C=N\NC(=O)c2ccc(Cl)cc2)c1O	–	–	–	259	–
Cn1cnnc1SCC(=O)Nc1ccc(OCc2ccccc2)cc1	–	–	–	–	–
SMILES	HCV NS3 hel inh	Lipid droplet	HSF1 inh	HSF1 activator	HSP90 inh
Cc1ccc(NC(=O)Cn2c(CCC(=O)O)ccc2-c2cccs2)cc1	–	–	–	62	–
COc1ccc(OCc2cccc(C(=O)O)c2)cc1	·	–	-90	–	·
O=C(Cc1ccc(Cl)cc1)c1ccc(O)cc1	–	–	–	52.0	–
CCCCOC(=O)c1ccc(NC(=O)/C=C/c2cccs2)cc1	–	65.2	–	–	–
CCOc1ccc(N(CC(=O)Nc2ccccc2C(=O)N2CCCC2)S(C)(=O)=O)cc1	–	–	–	–	–
CC(NC(=O)CCCc1nnc2n(C)c(=O)c3sccc3n12)c1ccccc1 (stereo not drawn)	–	–	–	–	–
CCN(CC)S(=O)(=O)c1ccc(N2CCOCC2)c(NC(=O)c2ccc(NC(C)=O)cc2)c1	–	–	–	–	–
CSc1nnc2c(n1)OC=Nc1ccc(Br)cc1-2	–	–	–	–	–
Cc1nn(C(C)C(=O)N2CCCC2)c(=O)c2nn(-c3ccccc3)c(C)c12 (stereo not drawn)	–	–	–	–	–
CCN(CCCNC(=O)COc1cc(=O)n(C)c2ccccc12)c1cccc(C)c1	–	·	–	162	–
